Assays:
[1] = Alkaline hydrolysis rate of the compound; format: ADME
Procedure, shortened: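 Alkaline hydrolysis rate constants measured at several pH values at 25 °C. Loss of the long-wavelength UV chromophore (λmax typically 300-345 nm) was followed by spectrophotometer.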

Neutrophil elastase = biological target: T1, Neutrophil elastase (Homo sapiens, UniProt P08246); assay: Inhibition of human leukocyte elastase
T1 sequence (P08246 whole entry): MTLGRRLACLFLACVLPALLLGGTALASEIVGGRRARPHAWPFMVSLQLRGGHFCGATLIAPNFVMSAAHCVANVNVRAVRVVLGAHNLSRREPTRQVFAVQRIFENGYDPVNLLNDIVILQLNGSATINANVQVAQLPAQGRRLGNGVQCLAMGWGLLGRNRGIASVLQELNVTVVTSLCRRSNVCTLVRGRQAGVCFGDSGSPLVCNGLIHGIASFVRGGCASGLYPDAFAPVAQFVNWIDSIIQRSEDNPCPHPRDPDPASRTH

[2] = Partition coefficient (logD7.4); format: physicochemical; conditions: octanol/water, pH 7.4

Structure (SMILES)	Log kOH- [1]	Ki (Neutrophil elastase)	logD [2]
Nc1cccc(CNc2nc3ccccc3c(=O)o2)c1	1.18	1580 nM	
Cc1cccc2c(=O)oc(SCc3ccccc3)nc12		110 nM	
CCCCNc1nc2cccc(C)c2c(=O)o1	0.41		
O=c1oc(C(F)(F)C(F)(F)C(F)(F)F)nc2ccccc12	3.27	91.2 nM	
Cc1cccc2nc(N(C(C)C)C(C)C)oc(=O)c12		398 nM	
O=c1oc(OCc2ccccc2)nc2ccccc12	1.99	56.2 nM	
C[C@H](N)C(=O)c1nc2ccccc2c(=O)o1	1.76	759 nM	
CC(=O)N(C)c1nc2ccccc2c(=O)o1	2.57	5.75 nM	
O=c1oc(NCc2ccccc2)nc2ccccc12	1.12	955 nM	2.8
Cc1cccc2nc(NC3CCCC3)oc(=O)c12		200 nM	
Cc1cccc2c(=O)oc(C(C)(C)C)nc12	0.82	55000 nM	4
CC(C)COc1nc2ccccc2c(=O)o1	1.83	11.5 nM	
CCOC(=O)C(Cc1ccccc1)Nc1nc2ccccc2c(=O)o1 (configuration not stated)		1200 nM	
CCOc1nc2cccc(C(C)C)c2c(=O)o1	0.96	0.0708 nM	
COc1cc2nc(C)oc(=O)c2cc1OC	0.53	832000 nM	
CCC(C)(C)Nc1nc2ccccc2c(=O)o1		155 nM	
NC(=O)C1CCCN1c1nc2ccccc2c(=O)o1 (configuration not stated)	1.21	178 nM	0.4
CCCCN(CCCC)c1nc2cccc(CC)c2c(=O)o1		178 nM	
COc1cc2nc(SCc3c[nH]c4ccccc34)oc(=O)c2cc1OC		12900 nM	
Cc1nc2cc3ccccc3cc2c(=O)o1	2.19	7240 nM	2.8
Cc1ccc2c(=O)oc(NC(C)C)nc2c1C	0.46	708 nM	3.8
CCCCCCNc1nc2ccccc2c(=O)o1	0.96		3.8

Structure (SMILES)	Log kOH- [1]	Ki (Neutrophil elastase)	logD [2]
CCCCN(C(C)=O)c1nc2ccccc2c(=O)o1	2.48	10 nM	
Cc1nc2cccc(C)c2c(=O)o1	0.85	1000 nM	
COC(=O)[C@@H](NC(=O)[C@H](C)Nc1nc2ccccc2c(=O)o1)C(C)C		182 nM	
CCN(CC)c1nc2c(C)ccc(C)c2c(=O)o1		105 nM	
CC(C)N(c1nc2ccccc2c(=O)o1)C(C)C	0.79	2570 nM	3.7
CCCCNc1nc2c(C)cccc2c(=O)o1	0.86	407 nM	
CCOc1nc2cccc(CBr)c2c(=O)o1	1.93	0.0676 nM	
CCCOc1cc(CC)c2c(=O)oc(NC(C)C)nc2c1		21.4 nM	
CC(C)(C)c1nc2ccccc2c(=O)o1	1.38	8910 nM	
CC(C)[C@H](NC(=O)C1CCCN1c1nc2ccccc2c(=O)o1)C(N)=O (some centres not stated)		468 nM	
CC(C)Sc1nc2ccccc2c(=O)o1		7.76 nM	
O=c1oc(-c2ccco2)nc2ccccc12	1.94	1780 nM	
CC(C)COC(=O)N(C)c1nc2ccccc2c(=O)o1	2.21	2.69 nM	
NC(=O)[C@@H]1CCCN1c1nc2ccccc2c(=O)o1	1.21	240 nM	0.4
CCOC(=O)CNc1nc2ccccc2c(=O)o1	1.4	64600 nM	
O=c1oc(Nc2ccccc2)nc2ccccc12	1.18	11000 nM	3.5
O=c1oc(-c2cccc([N+](=O)[O-])c2)nc2ccccc12	1.82	4370 nM	
CCc1cccc2nc(NC(C)C)oc(=O)c12	0.31		
CCNc1nc2ccccc2c(=O)o1		52.5 nM	
CCOc1nc2cccc(C)c2c(=O)o1	1.31	0.115 nM	
COC(=O)[C@H](Nc1nc2ccccc2c(=O)o1)c1ccccc1	1.39	27.5 nM	2.6
O=c1oc(NC2CCCCC2)nc2ccccc12	0.89	112 nM	3.5

Structure (SMILES)	Log kOH- [1]	Ki (Neutrophil elastase)	logD [2]
CCSc1nc2ccccc2c(=O)o1	2.19	8.13 nM	3
O=c1oc(C(F)(F)F)nc2ccccc12	3.52	170 nM	1.9
CCc1cccc2nc(N)oc(=O)c12	-0.08		
O=c1oc(N2CCCCC2)nc2ccccc12		646 nM	3
Cc1cccc2c(=O)oc(NC(C)C)nc12	0.69	589 nM	
Cc1cccc2nc(CBr)oc(=O)c12	1.58	151 nM	
COc1cccc2nc(C(F)(F)F)oc(=O)c12	3.54	417 nM	
CCCCN(CCCC)c1nc2cccc(C)c2c(=O)o1		363 nM	
COc1cc2nc(OCc3ccccc3)oc(=O)c2cc1OC	0.97	933 nM	
Cc1cccc2ncoc(=O)c12	1.38	219 nM	
O=c1oc(SCc2ccccc2)nc2cc3ccccc3cc12		257 nM	
COC(=O)[C@@H](CC(C)C)NC(=O)[C@@H](CC(C)C)Nc1nc2cc(C)cc(C)c2c(=O)o1		102 nM	
O=c1oc(N2CCCC2)nc2ccccc12	0.97	1910 nM	
CCNc1ccc2c(=O)oc(NC(C)C)nc2c1		692 nM	2.4
CC(C)Nc1nc2cc(N)ccc2c(=O)o1	-0.46	776 nM	
Cc1cccc2nc(N)oc(=O)c12	-0.05		
O=c1oc(C(F)(F)C(F)(F)F)nc2ccccc12		110 nM	
CCSc1nc2cc(CC)ccc2c(=O)o1	1.66	20.9 nM	
CCSc1nc2cccc(CC)c2c(=O)o1	1.37		
CCSc1nc2ccc(N(C)C)cc2c(=O)o1	1.76	339 nM	
CCOc1nc2c(C)ccc(C)c2c(=O)o1		0.0955 nM	
COc1cccc2nc(C)oc(=O)c12	0.83	14500 nM	

Structure (SMILES)	Log kOH- [1]	Ki (Neutrophil elastase)	logD [2]
O=c1oc(CBr)nc2ccccc12	2.06	955 nM	
O=c1oc(N2CCOCC2)nc2ccccc12	1.5	708 nM	
CNc1nc2c(C)cccc2c(=O)o1		97700 nM	
CCCCNc1nc2ccccc2c(=O)o1	1.09		3.1
O=c1oc(Cc2ccccc2)nc2ccccc12		3630 nM	
CCc1cccc2nc(C)oc(=O)c12	0.73	120 nM	
CCOc1nc2ccccc2c(=O)o1	1.91	6.46 nM	
CCCc1nc2ccccc2c(=O)o1		2880 nM	
Cc1cccc2nc(NC(C)C)oc(=O)c12	0.41		3
CCOC(=O)Nc1ccc2c(=O)oc(OCC)nc2c1	1.46	17.8 nM	
CCN(CC)c1nc2ccccc2c(=O)o1		372 nM	
Nc1nc2ccccc2c(=O)o1	0.53		
CCSc1nc2cc3ccccc3cc2c(=O)o1	2.54	72.4 nM	
C[C@H](NC(=O)[C@@H]1CCCN1c1nc2ccccc2c(=O)o1)C(N)=O		234 nM	
Cc1ccccc1CNc1nc2ccccc2c(=O)o1	1.01	2820 nM	
CCCNc1nc2ccccc2c(=O)o1			2.4
Cc1cccc2nc(Nc3ccccc3)oc(=O)c12		110 nM	
CN(C)c1ccc(CNc2nc3ccccc3c(=O)o2)cc1	1.81	2000 nM	
CCN(CC)c1ccc2c(=O)oc(NC(C)C)nc2c1	-0.99	5500 nM	
CCC(C)Nc1nc2ccccc2c(=O)o1 (configuration not stated)	0.92	43.7 nM	
Cc1ccc(C)c2c(=O)oc(NC(C)C)nc12	0.2	6.61 nM	
COC(=O)[C@H](CC(C)C)NC(=O)[C@H](CC(C)C)Nc1nc2cc(C)cc(C)c2c(=O)o1		39.8 nM	

Structure (SMILES)	Log kOH- [1]	Ki (Neutrophil elastase)	logD [2]
CCc1cc(OC)cc2nc(NC(C)C)oc(=O)c12	-0.6	11 nM	
Cc1cccc2nc(NCC(C)(C)C)oc(=O)c12		240 nM	
CCc1cccc2nc(N[C@@H](CC(C)C)C(=O)OC)oc(=O)c12	0.48	12 nM	
CCOc1nc2cccc(CC)c2c(=O)o1	1.17	0.0427 nM	
CCCCCCCCNc1nc2ccccc2c(=O)o1	0.03	31600 nM	
CSc1nc2ccccc2c(=O)o1	2.16	20.9 nM	
Cc1ccc2nc(C(F)(F)F)oc(=O)c2c1	3.23	513 nM	
CNc1nc2ccccc2c(=O)o1	1.38		1.7
CCOC(=O)CSc1nc2ccccc2c(=O)o1	2.93	72.4 nM	
CCc1cccc2nc(N(C(C)C)C(C)C)oc(=O)c12		70.8 nM	
CCSc1nc2ccc(C)cc2c(=O)o1	1.95	170 nM	
Cc1cccc2nc(NCCC(C)C)oc(=O)c12		1550 nM	
CCOc1nc2cc(N)ccc2c(=O)o1	0.2	5.75 nM	
COc1cc2nc(SC/C=C/c3ccccc3)oc(=O)c2cc1OC		6920 nM	
COc1nc2cccc(C)c2c(=O)o1		10 nM	
Cc1cccc2c(=O)oc(NCc3ccccc3)nc12	0.92	2000 nM	
CCCCCNc1nc2cccc(C)c2c(=O)o1		3390 nM	
CCOc1nc2cc(OC)cc(C)c2c(=O)o1		0.398 nM	
CCc1cc(N(C)C)cc2nc(NC(C)C)oc(=O)c12	-1.88	110 nM	

Source: ChEMBL document CHEMBL1125034, “Design and synthesis of 4H-3,1-benzoxazin-4-ones as potent alternate substrate inhibitors of human leukocyte elastase” (J Med Chem, 1990)
